According to ChEMBL document CHEMBL1122649, “3-Alkyl-2-aryl-3H-naphth[1,2-d]imidazoles, a novel class of nonacidic antiinflammatory agents” (J Med Chem, 1984):

Columns and labels:
[1] = system: Rattus norvegicus; assay: Antiinflammatory activity was measured as the percentage inhibition of edema in carrageenan induced rat paw after peroral administration of 100 mg/kg of compound; type: functional; conditions: route oral
In short: (§1)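 Female Wistar rats (120–150 g), 10 per dose, dosed orally with an aqueous suspension in 0.5% methocel (10 mL/kg) 1 h before 0.05 mL of 1% carrageenin in saline was injected into the right hind paw aponeurosis. Paw volume was read plethysmographically at injection and 4 h later. Inhibition is given relative to vehicle controls. Screening dose 200 mg/kg; 100 mg/kg was tested when inhibition exceeded 30%. Student's t test.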

[2] = system: Rattus norvegicus; assay: Antiinflammatory activity measured as the percentage inhibition of edema in carrageenan induced rat paw after peroral administration of 200 mg/kg of compound; type: functional; conditions: route oral; in short: as §1
[3] = system: Rattus norvegicus; assay: Compound was evaluated for its gastroulcerogenic effect in rats at a peroral dose of 200 mg/kg, P<0.05.; type: functional; conditions: route oral
[4] = system: Rattus norvegicus; assay: Compound was evaluated for its antiinflammatory activity in the cotton pellet induced granuloma(CPG) in normal rats at the dose 100 mg/kg p.o.; type: functional; conditions: route oral
In short: (§2)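 Male Wistar rats (150–180 g), 7 per group. Two sterile 50 mg cotton pellets were implanted subcutaneously in the interscapular region under ether. Oral dosing in 0.5% methocel (10 mL/kg) daily for 6 days, starting 6 h after surgery. Animals were killed 24 h after the last dose; pellets with granuloma were dried 24 h at 80 °C. Percent inhibition versus vehicle controls.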

[5] = system: Rattus norvegicus; assay: (§3) Compound was evaluated for its antiinflammatory activity by adjuvant-induced polyarthritis test in rats at a dosage of 100 mg/kg administered orally; type: functional; parameters: unit not given beside the values; conditions: route oral
In short: (§4)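 Female Wistar rats (130–150 g), 8 per dose. Killed Mycobacterium butyricum (0.6 mg in 0.1 mL mineral oil) was injected into the right hind plantar aponeurosis. Oral dosing in 0.5% methocel, once daily, curative scheme from day 14 to day 27. Read-outs: percent change in hind-paw volume versus controls; Newbould 0–4 lesion scores for front paws, tail and ears; plasma inflammation units by nephelometric turbidity before and after 30 min at 56 °C on day 27.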

[6] = system: Rattus norvegicus; assay: as §3; type: functional; conditions: route oral; in short: as §4
[7] = system: Rattus norvegicus; assay: Compound was evaluated for its antiinflammatory activity in the cotton pellet induced granuloma(CPG) in normal rats at the dose 50 mg/kg p.o.; type: functional; conditions: route oral; in short: as §2
[8] = species on record: Rattus norvegicus; assay: Compound was evaluated for its analgesic activity by Randall-Selitto test in comparison with that of Aspirine; type: functional
In short: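 Randall–Selitto pain threshold, measured on the inflamed right hind paw of male Wistar rats (170–200 g), 10 per dose. Edema was induced with 0.1 mL of 20% yeast suspension in saline. Oral dosing in 0.5% methocel (10 mL/kg), highest dose one-fifth of LD50, then scaling down through 100, 50, 20, 10, 5 and 2 mg/kg. Threshold read before dosing, then hourly for 6 h. Potency expressed relative to aspirin = 1.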

[9] = species on record: Rattus norvegicus; assay: Compound was evaluated for its antipyretic activity by antipyresis effect in comparison with that of Aspirin.; type: functional
In short: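 Male Sprague-Dawley rats (120–150 g), 6 per dose, starved 18 h and kept at 24 °C; rats above 38 °C were excluded. Fever was induced by subcutaneous 1 mL of filtered 5% peptone preincubated 48 h at 37 °C. Oral doses as in the analgesic test (top dose one-fifth of LD50, stepping down). Rectal thermocouple readings from 4 h after injection, then hourly for 4 h. Activity relative to aspirin = 1.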

[10] = system: Rattus norvegicus; assay: Compound was evaluated for its antiinflammatory activity by adjuvant-induced polyarthritis test in rats at a dosage of 1 mg/kg administered orally; type: functional; conditions: route oral; in short: as §4
[11] = system: Rattus norvegicus; assay: Compound was evaluated for its antiinflammatory activity in the cotton pellet induced granuloma(CPG) in normal rats at the dose 3 mg/kg p.o.; conditions: po, read-out: Inhibition
[12] = system: Rattus norvegicus; assay: Compound was evaluated for its antiinflammatory activity in the cotton pellet induced granuloma(CPG) in normal rats at the dose 200 mg/kg p.o.; type: functional; conditions: route oral; in short: as §2
[13] = system: Rattus norvegicus; assay: Compound was evaluated for its gastroulcerogenic effect in rats at a peroral dose of 200 mg/kg; type: functional; conditions: route oral
[14] = system: Rattus norvegicus; assay: (§5) Compound was evaluated for its antiinflammatory activity by adjuvant-induced polyarthritis test in rats at a dosage of 200 mg/kg administered orally; type: functional; parameters: unit not given beside the values; conditions: route oral; in short: as §4
[15] = system: Rattus norvegicus; assay: as §5; type: functional; conditions: route oral; in short: as §4

Which inhibition in vivo at 100 mg/kg [1] does the source give for `COc1ccc(-c2nc3c4ccccc4ccc3n2C(C)CO)cc1` (stereo not drawn) here?
The inhibition in vivo at 100 mg/kg was 31%.

What about the inhibition in vivo at 200 mg/kg [2] of the same compound?
The inhibition in vivo at 200 mg/kg was 35%.

Which inhibition in vivo at 100 mg/kg [1] does the source give for `CN(C)c1ccc(-c2nc3c4ccccc4ccc3n2C)cc1` here?
Its inhibition in vivo at 100 mg/kg is 54%.

And the inhibition in vivo at 200 mg/kg [2]?
The inhibition in vivo at 200 mg/kg was 68%.

And the Ulcerogenic index [3]?
The Ulcerogenic index was 1.07.

And the inhibition in vivo at 100 mg/kg [4]?
The inhibition in vivo at 100 mg/kg was 24%.

For `CCC(CC)n1c(-c2ccc(OC)cc2)nc2c3ccccc3ccc21`, which inhibition in vivo at 200 mg/kg [2] is on record?
Its inhibition in vivo at 200 mg/kg is 11%.

For `CC(=O)Nc1ccc(-c2nc3c4ccccc4ccc3n2C)cc1`, which inhibition in vivo at 100 mg/kg [1] is on record?
The inhibition in vivo at 100 mg/kg was 29%.

And the inhibition in vivo at 200 mg/kg [2]?
The inhibition in vivo at 200 mg/kg was 35%.

`CC(=O)Oc1ccc(-c2nc3c4ccccc4ccc3n2C)cc1` was tested. Which inhibition in vivo at 200 mg/kg [2] did it give?
The inhibition in vivo at 200 mg/kg was 8%.

With `Cn1c(-c2cccc(Cl)c2)nc2c3ccccc3ccc21` as the compound, how does the inhibition in vivo at 200 mg/kg [2] read?
Its inhibition in vivo at 200 mg/kg is 7%.

How did the inhibition in vivo at 200 mg/kg [2] turn out when `CCCn1c(-c2ccc(OC)cc2)nc2c3ccccc3ccc21` was run?
The inhibition in vivo at 200 mg/kg was 20%.

Which inhibition in vivo at 200 mg/kg [2] does the source give for `Cc1cc(-c2nc3c4ccccc4ccc3n2C)cc(C)c1N(C)C` here?
Its inhibition in vivo at 200 mg/kg is 14%.

Which inhibition in vivo at 200 mg/kg [2] does the source give for `CCCCn1c(-c2ccc(OC)cc2)nc2c3ccccc3ccc21` here?
Its inhibition in vivo at 200 mg/kg is 25%.

Which inhibition in vivo at 200 mg/kg [2] does the source give for `Cn1c(-c2ccc3c(c2)OCO3)nc2c3ccccc3ccc21` here?
Its inhibition in vivo at 200 mg/kg is 28%.

`C=C(C)n1c(-c2ccc(OC)cc2)nc2c3ccccc3ccc21` was tested. Which “Mean volume of hind paws” value [5] did it give?
The value was 38.

And the Arthritis scores [6]?
Its Arthritis scores is 70.

What about the Inflammation units [6] of the same compound?
The Inflammation units was 68.

What about the inhibition in vivo at 100 mg/kg [1] of the same compound?
The inhibition in vivo at 100 mg/kg was 54%.

What about the inhibition in vivo at 200 mg/kg [2] of the same compound?
Its inhibition in vivo at 200 mg/kg is 58%.

How did the inhibition in vivo at 50 mg/kg [7] turn out when `CC(=O)Oc1ccccc1C(=O)O` [ASPIRIN] was run?
Its inhibition in vivo at 50 mg/kg is 24%.

And the Activity [8]?
Its Activity is 1.

And the Activity [9]?
The Activity was 1.

What about the Ulcerogenic index [3] of the same compound?
Its Ulcerogenic index is 1.6.

With `COc1ccc2c(c1)c(CC(=O)O)c(C)n2C(=O)c1ccc(Cl)cc1` [INDOMETHACIN] as the compound, how does the Activity [8] read?
The Activity was 34.

And the Activity [9]?
Its Activity is 15.4.

And the Arthritis scores [10]?
Its Arthritis scores is 65.

What about the Inflammation units [10] of the same compound?
Its Inflammation units is 82.

What about the “Mean volume of hind paws” value [10] of the same compound?
Its value is 52.

And the Ulcerogenic index [3]?
Its Ulcerogenic index is 1.5.

And the inhibition in vivo at 3 mg/kg [11]?
The inhibition in vivo at 3 mg/kg was 41%.

With `CNc1ccc(-c2nc3c4ccccc4ccc3n2C)cc1` as the compound, how does the inhibition in vivo at 100 mg/kg [1] read?
The inhibition in vivo at 100 mg/kg was 47%.

And the inhibition in vivo at 200 mg/kg [2]?
Its inhibition in vivo at 200 mg/kg is 59%.

And the Ulcerogenic index [3]?
Its Ulcerogenic index is 0.16.

And the inhibition in vivo at 100 mg/kg [4]?
The inhibition in vivo at 100 mg/kg was 33%.

For `COc1ccc(-c2nc3c4ccccc4ccc3n2C2CC2)cc1`, which Activity [8] is on record?
The Activity was 0.7.

And the inhibition in vivo at 200 mg/kg [12]?
Its inhibition in vivo at 200 mg/kg is 11%.

And the Activity [9]?
The Activity was 0.8.

What about the Ulcerogenic index [13] of the same compound?
The Ulcerogenic index was 0.29.

And the inhibition in vivo at 100 mg/kg [1]?
Its inhibition in vivo at 100 mg/kg is 53%.

What about the inhibition in vivo at 200 mg/kg [2] of the same compound?
Its inhibition in vivo at 200 mg/kg is 56%.

Which Activity [8] does the source give for `COc1ccc(-c2nc3c4ccccc4ccc3n2C(C)C)cc1` [TOMOXIPROLE] here?
The Activity was 2.2.

And the inhibition in vivo at 200 mg/kg [12]?
The inhibition in vivo at 200 mg/kg was 45%.

And the Activity [9]?
The Activity was 0.7.

What about the “Mean volume of hind paws” value [5] of the same compound?
The value was 43.

What about the Arthritis scores [6] of the same compound?
The Arthritis scores was 77.

What about the Inflammation units [6] of the same compound?
The Inflammation units was 93.

And the inhibition in vivo at 100 mg/kg [1]?
The inhibition in vivo at 100 mg/kg was 45%.

What about the inhibition in vivo at 200 mg/kg [2] of the same compound?
The inhibition in vivo at 200 mg/kg was 48%.

`Cl.Cl.Cn1c(-c2cccnc2)nc2c3ccccc3ccc21` was tested. Which inhibition in vivo at 200 mg/kg [2] did it give?
The inhibition in vivo at 200 mg/kg was 12%.

How did the inhibition in vivo at 200 mg/kg [2] turn out when `CCC(C)n1c(-c2ccc(OC)cc2)nc2c3ccccc3ccc21` (stereo not drawn) was run?
The inhibition in vivo at 200 mg/kg was 18%.

Which inhibition in vivo at 200 mg/kg [2] does the source give for `COc1ccccc1-c1nc2c3ccccc3ccc2n1C` here?
The inhibition in vivo at 200 mg/kg was 0%.

For `Cn1c(-c2ccc(OCC(=O)O)cc2)nc2c3ccccc3ccc21`, which inhibition in vivo at 200 mg/kg [2] is on record?
The inhibition in vivo at 200 mg/kg was 7%.

What does the source list for `CCOc1ccc(-c2nc3c4ccccc4ccc3n2C)cc1`?
Activity [8]: 0.3; inhibition in vivo at 200 mg/kg [12]: 40%; Activity [9]: 2.2; inhibition in vivo at 100 mg/kg [1]: 37%; Mean volume of hind paws [14]: 25; inhibition in vivo at 200 mg/kg [2]: 45%; Ulcerogenic index [3]: 0.21; Arthritis scores [15]: 43; Inflammation units [15]: 60

For `COc1ccc(-c2nc3c4ccccc4ccc3n2C2CCCCC2)cc1`, which inhibition in vivo at 200 mg/kg [2] is on record?
The inhibition in vivo at 200 mg/kg was 16%.
